Screening data as filed in PubChem.
Calpain2 inh – inhibitors of pig calpain II, primary screen, biochemical, fluorogenic peptide substrate, 1536-well; inhibition, % at 16 µM; AID 1236, 2008; actives 0.37% (n = 220,000); purified calpain II, 30 min;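 active = inhibition above about 50%, limit read from the data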
thrombin 1536 – human alpha-thrombin inhibitors, primary screen, counter-screen for coagulation protease inhibitor project, biochemical, 1536-well, fluorogenic AMC substrate; Prothrombin (Homo sapiens), P00734; Boc-VPR-AMC fluorogenic substrate cleavage; inhibition, % at 5 µM; actives 0.26% (n = 220,000);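 active = inhibition at or above 40%; inactive = inhibition below 40%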
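Material: human alpha-thrombin protein. Incubation: reaction at ambient temperature. Technique: fluorescence of released AMC, ex 355 nm, em 460 nm. Control set: no-compound enzyme wells and no-enzyme blanks. Also added: Boc-VPR-AMC substrate, 15 µM final. Buffer or medium: pH 7.5 Tris (50 mM) with NaCl 150 mM, Tween 20 0.05%.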
FXIa inh – human FXIa protease inhibitors, primary screen, biochemical, 1536-well; inhibition, % at 5 µM; purified FXIa, Boc-Glu-Ala-Arg-AMC fluorogenic substrate; Coagulation factor XI (Homo sapiens), P03951; actives 0.14% (n = 220,000);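 active = inhibition of at least 40%; inactive = inhibition below 40%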;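 note: fluorescence of freed AMC excited at 355 nm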
hK5 inh – human KLK5 protease inhibitors, primary screen, biochemical, 1536-well. Kallikrein-5 (Homo sapiens), Q9Y337. recombinant hK5, fluorogenic AMC substrate cleavage. inhibition, % at 5 µM. actives 0.59% (n = 210,000);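 active = inhibition of 40% or more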
FXIIa inh – human FXIIa protease inhibitors, primary screen, biochemical, 1536-well; AID 800, 2007; actives 0.3% (n = 220,000); inhibition, % at 5 µM; Coagulation factor XII (Homo sapiens), P00748; purified FXIIa, Boc-QGR-AMC fluorogenic substrate, 2 h; in the data active = inhibition above about 40%
Target sequence (P00748 20-372 limits assumed): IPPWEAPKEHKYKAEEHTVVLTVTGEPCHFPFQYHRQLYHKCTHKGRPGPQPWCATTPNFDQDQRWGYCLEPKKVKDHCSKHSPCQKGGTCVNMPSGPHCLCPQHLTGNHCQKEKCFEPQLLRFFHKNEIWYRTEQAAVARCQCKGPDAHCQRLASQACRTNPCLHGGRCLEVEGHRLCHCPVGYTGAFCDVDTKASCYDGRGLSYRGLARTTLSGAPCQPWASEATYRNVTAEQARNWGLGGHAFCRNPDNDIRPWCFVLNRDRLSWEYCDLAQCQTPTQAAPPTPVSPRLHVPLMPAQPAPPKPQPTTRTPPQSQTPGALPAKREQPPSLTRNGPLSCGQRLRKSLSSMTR
Target sequence (P00748 373-615 limits assumed): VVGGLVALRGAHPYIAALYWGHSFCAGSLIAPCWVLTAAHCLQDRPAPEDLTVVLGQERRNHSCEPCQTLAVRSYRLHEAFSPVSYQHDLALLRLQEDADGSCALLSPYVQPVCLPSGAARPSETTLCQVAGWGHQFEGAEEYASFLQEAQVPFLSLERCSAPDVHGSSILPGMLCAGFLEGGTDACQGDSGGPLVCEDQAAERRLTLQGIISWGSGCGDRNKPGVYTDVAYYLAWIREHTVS
A number is an active result; 0 = inactive; - = no result shown. Hits are enriched below; roughly 1.4% of the tested compounds scored in any of these assays.

SMILES	Calpain2 inh	thrombin 1536	FXIa inh	hK5 inh	FXIIa inh
COc1ccc(-c2cc([C@H]3[C@@H]4C=CCC[C@@]4(C)C(=O)N3Cc3ccccc3)ccc2F)cc1	0	0	0	42	0
COc1ccccc1CNc1ccc2nnc(CCNC(=O)c3ccccc3)n2n1	0	0	0	0	0
C/C(CC(=O)NCCCN1CCOCC1)=N\NC(=O)COc1ccc(Cl)cc1	0	0	0	0	0
COc1ccccc1NC(=O)N1CCN(CCc2ccccc2)CC1	0	0	0	0	0
Cc1ccc(NC(=O)CN2C(=O)/C(=C3\SC(=S)N(C4CCS(=O)(=O)C4)C3=O)c3ccccc32)cc1 (configuration not stated)	66.9	0	0	0	0
C=CCN1C(=O)C(CC(=O)Nc2ccccc2)SC1=Nc1c(C)n(C)n(-c2ccccc2)c1=O (configuration not stated)	0	0	0	0	0
Cc1ccccc1/C=C1\SC(=S)N(/N=C/c2cc([N+](=O)[O-])ccc2O)C1=O	0	56	0	0	0
Cc1ccc(NC(=S)Nc2cc(C)on2)cc1	0	0	0	0	0
CCOC(=O)C(C(=O)NCc1cccc(OC)c1)c1ncc(C(F)(F)F)cc1Cl (configuration not stated)	0	0	0	0	45
Fc1cccc(C2NC(=S)NC3=C2N2CCC3CC2)c1 (configuration not stated)	0	0	0	0	0
COc1ccc(C(=O)NCC(=O)NCCc2c[nH]c3ccccc23)cc1OC	0	0	0	0	0
CC(NC(=O)c1ccco1)C(=O)OC(C)C(=O)NCc1ccccc1 (configuration not stated)	0	0	0	41	0
CCOC(=O)C[n+]1c(C)sc2ccc(OC)cc21	0	0	0	0	43
Cc1ccc(C(=O)Oc2coc(CSc3nnc(NC(=O)C4CC4)s3)cc2=O)cc1	0	0	0	0	0
C=C(CCC(=O)c1ccccc1)C(=O)c1ccccc1	0	41	0	0	0
CCc1ccc2c(c1)C(c1ccc([N+](=O)[O-])cc1)=NNC(c1ccc(C)cc1)=N2	61	0	0	0	0
CCOC(=O)C(C(=O)NCc1ccc(C)cc1)c1ncc(C(F)(F)F)cc1Cl (configuration not stated)	0	0	0	0	0
O=C(CCCCCN1C(=O)c2cccc3cccc(c23)C1=O)NCc1cccnc1	0	0	0	0	0
CCc1ccc2c(c1)C(c1ccc(N3CCOCC3)cc1)=NNC(c1ccncc1)=N2	0	0	0	0	0
COc1ccc(CC(=O)Nc2ccc(-c3noc(-c4cc(OC)c(OC)c(OC)c4)n3)cc2)cc1	0	0	0	0	0
Cc1cc(-c2nn(-c3ccccc3F)cc2CNCCc2cnc[nH]2)c(C)s1	0	0	0	0	0
CCn1cc(C(=O)OCC(=O)c2cc(C)n(-c3cccc(C(F)(F)F)c3)c2C)c(=O)c2ccc(C)nc21	0	0	0	0	0
CC/C(=N\NC(=O)c1ccc2c(c1)OCO2)C12CC3CC(CC(C3)C1)C2	0	0	0	0	0
COc1cc(Br)cc2cc(C(=O)NCC3CCCO3)c(=O)oc12 (configuration not stated)	0	0	0	0	0
COc1ccc(CN2C(=O)c3cccnc3C2Nc2cc(Cl)ccc2OC)cc1 (configuration not stated)	0	0	0	46.4	0
SMILES	Calpain2 inh	thrombin 1536	FXIa inh	hK5 inh	FXIIa inh
Cc1cc(/C=N/n2cnnc2)c(C)n1-c1ccc(OCc2ccc(F)cc2)cc1	0	0	0	0	0
COc1cccc(NC(=S)Nc2ccc(Br)cc2Cl)c1	0	51	0	0	41
CCOC(=O)N1CCN(C(=O)c2ccc(NS(C)(=O)=O)cc2)CC1	50	0	0	0	0
CC(NC(=O)Nc1nnc(C(F)(F)F)s1)(C(F)(F)F)C(F)(F)F	0	0	0	0	40
Cc1ccc(NC(C)C(=O)N/N=C/c2c[nH]c3ccccc23)cc1 (configuration not stated)	0	0	0	0	0
Nc1nc(Cl)cc(N2CCC(c3cc(-c4ccc(Cl)cc4Cl)n[nH]3)CC2)n1	0	0	0	0	0
CC(=O)Nc1nnc(SCc2cccc(F)c2)s1	0	0	0	0	0
CCOC(=O)c1nnc(-c2cccs2)nc1NC(C)C	0	0	0	114.7	0
O=C(CCCCCN1C(=O)c2ccccc2C1=O)Nc1ccc(S(=O)(=O)N2CCCCC2)cc1	53.4	0	0	0	0
COc1ccc(C2=NO[C@@H]3C(=O)N(c4ccc(C)cc4C)C(=O)[C@H]23)cc1OC	0	0	0	0	0
Cc1ccccc1NC(=O)C(=O)Nc1ccccc1C	0	0	0	0	0
CC(N=Cc1cc([N+](=O)[O-])ccc1O)c1ccccc1 (configuration not stated)	0	0	0	0	0
O=c1[nH]nc(SCc2nnc(-c3ccc([N+](=O)[O-])cc3)o2)n1C1CCCCC1	0	44	0	0	0
O=C(O)Cc1ccc(NC(=O)CCN2C(=O)c3ccc([N+](=O)[O-])cc3C2=O)cc1	0	0	0	0	99.6
Cn1ncc(Cl)c1C(=O)N1CCN(C(=O)c2ccco2)CC1	0	0	0	0	0
Cc1nn(CC(=O)N2CCc3ccccc3C2)c(C)c1[N+](=O)[O-]	0	0	0	0	85
Nc1o[nH]c(=O)c1Cc1ccccc1	0	0	0	0	0
O=C(CCN1C(=O)c2ccc([N+](=O)[O-])cc2C1=O)Nc1ccc(O)cc1C(=O)O	0	0	0	0	0
COC(=O)c1ccc(NC2CC(=O)N(c3ccccc3C)C2=O)cc1 (configuration not stated)	0	45	0	0	0
CC(=O)N(Cc1c(C)nn(-c2ccccc2)c1Cl)c1ccc(Cl)cc1	0	0	0	0	0
O=C(CSc1ncn[nH]1)c1cc2ccccc2o1	0	0	0	0	0
COc1ccc(-n2nc(C(=O)c3cccs3)cc(-c3nc4ccccc4[nH]3)c2=N)cc1	0	57.1	0	0	0
O=C(Oc1cncc(Cl)c1)c1ccco1	0	0	84	42	61
Cc1n[nH]c(C)c1CCC(=O)N/N=C/c1c[nH]c2ccccc12	0	0	48.0	57.7	0
O=C1C[C@H]2[C@H](CO)[C@@H](OC(=O)c3ccc(-c4ccccc4)cc3)C[C@H]2O1	0	0	0	71.7	0
SMILES	Calpain2 inh	thrombin 1536	FXIa inh	hK5 inh	FXIIa inh
O=c1cc(CO)occ1OCc1cccc(F)c1	0	0	0	40	0
CC(C)N1CC2(c3ccccc3)CN(C(C)C)CC(c3ccccc3)(C1)C2=O	0	0	0	0	0
CC1CCCCN1C(=O)C(Cc1ccccc1)N1C(=O)C2CCCCC2C1=O (configuration not stated)	0	0	0	0	0
CCOC(=O)c1c(N)n[nH]c1-c1ccccc1	0	0	0	0	0
COc1cc(NC(=O)CN2CCN(S(=O)(=O)c3ccc(C(C)C)cc3)CC2)cc(OC)c1	0	0	0	40	0
Clc1ccccc1-c1nnc2sc(-c3ccncc3)nn12	0	0	0	0	0
